{
  "source": "ChEMBL document CHEMBL1124242",
  "about": "“Renin inhibitors. Dipeptide analogues of angiotensinogen utilizing a dihydroxyethylene transition-state mimic at the scissile bond to impart greater inhibitory potency” (J Med Chem, 1988)",
  "key": {"Renin (Homo sapiens) [1]": {"biological_target": "T1, Renin (Homo sapiens) (UniProt P00797)", "T1 sequence (whole entry)": "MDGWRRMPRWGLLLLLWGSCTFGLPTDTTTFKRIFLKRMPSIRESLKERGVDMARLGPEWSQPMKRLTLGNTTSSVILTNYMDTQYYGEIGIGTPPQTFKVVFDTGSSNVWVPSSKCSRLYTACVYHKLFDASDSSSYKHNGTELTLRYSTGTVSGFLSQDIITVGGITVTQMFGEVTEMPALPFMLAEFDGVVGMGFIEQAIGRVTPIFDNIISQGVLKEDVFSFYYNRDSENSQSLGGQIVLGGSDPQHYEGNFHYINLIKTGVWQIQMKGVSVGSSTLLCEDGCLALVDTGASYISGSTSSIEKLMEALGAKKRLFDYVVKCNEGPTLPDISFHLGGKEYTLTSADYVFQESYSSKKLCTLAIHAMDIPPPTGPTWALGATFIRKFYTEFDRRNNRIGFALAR", "assay": "In vitro inhibitory activity against renin at 10e-5 M"}, "Renin [2]": {"biological_target": "T2, Renin (Homo sapiens, UniProt P00797)", "T2 sequence (P00797 whole entry)": "T1 sequence (whole entry)", "assay": "In vitro inhibitory activity against renin at 10e-5 (M)"}, "Renin [3]": {"biological_target": "T2, Renin", "assay": "(§1) In vitro inhibitory activity against renin at 10e-6 (M)"}, "Renin (Homo sapiens) [4]": {"biological_target": "T1, Renin (Homo sapiens)", "assay": "as §1"}, "Renin [5]": {"biological_target": "T2, Renin", "assay": "In vitro inhibitory activity against renin at 10e-8(M)"}, "Cathepsin D (Bos taurus)": {"biological_target": "T3, Cathepsin D (Bos taurus) (UniProt P80209)", "T3 sequence (whole entry)": "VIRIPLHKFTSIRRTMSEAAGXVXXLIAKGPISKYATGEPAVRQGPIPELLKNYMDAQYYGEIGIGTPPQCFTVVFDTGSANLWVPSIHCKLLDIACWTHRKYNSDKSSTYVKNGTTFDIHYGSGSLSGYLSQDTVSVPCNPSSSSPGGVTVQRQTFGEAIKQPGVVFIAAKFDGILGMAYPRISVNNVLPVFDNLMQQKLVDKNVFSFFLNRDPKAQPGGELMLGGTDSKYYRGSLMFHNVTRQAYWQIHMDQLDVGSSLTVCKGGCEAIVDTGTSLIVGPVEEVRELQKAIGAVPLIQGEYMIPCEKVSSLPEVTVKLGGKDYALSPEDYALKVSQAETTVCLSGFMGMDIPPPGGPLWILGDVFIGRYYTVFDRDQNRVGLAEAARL", "assay": "In vitro Inhibitory activity against Bovine cathepsin D 10e-5 (M)", "conditions": "concentration not given here", "in_short": "(§2)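 Assayed against purified porcine pepsin or bovine cathepsin D by a method described previously. Results given as percent inhibition at 10^-5 M.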"}, "[6]": {"biological_target": "T4, Gastricsin (Homo sapiens) (UniProt P20142)", "T4 sequence (whole entry)": "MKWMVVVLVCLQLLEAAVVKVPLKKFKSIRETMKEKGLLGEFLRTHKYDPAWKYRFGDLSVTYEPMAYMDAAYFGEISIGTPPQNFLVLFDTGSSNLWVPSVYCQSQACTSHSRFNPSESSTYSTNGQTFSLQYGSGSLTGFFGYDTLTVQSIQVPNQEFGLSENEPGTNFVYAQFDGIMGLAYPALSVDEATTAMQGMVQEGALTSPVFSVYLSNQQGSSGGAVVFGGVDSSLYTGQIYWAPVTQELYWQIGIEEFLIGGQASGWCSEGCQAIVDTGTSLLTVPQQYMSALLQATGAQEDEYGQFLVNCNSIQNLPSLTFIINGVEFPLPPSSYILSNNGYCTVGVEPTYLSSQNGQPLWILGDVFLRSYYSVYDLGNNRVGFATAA", "assay": "In vitro Inhibitory activity against human Gastricsin at 10e-5 (M)", "in_short": "(§3)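 Human gastricsin and pepsin isolated from gastric juice by IRC-50 ion exchange with pH elution. Hemoglobin substrate; gastricsin run at pH 3.1, pepsin at pH 2.0. After trichloroacetic acid precipitation, supernatant absorbance read at 280 nm. Results given as percent inhibition at 10^-5 M.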"}, "Pepsin A (Homo sapiens)": {"biological_target": "Pepsin A (Homo sapiens) (UniProt P0DJD9)", "sequence (P0DJD9 63-388 limits assumed)": "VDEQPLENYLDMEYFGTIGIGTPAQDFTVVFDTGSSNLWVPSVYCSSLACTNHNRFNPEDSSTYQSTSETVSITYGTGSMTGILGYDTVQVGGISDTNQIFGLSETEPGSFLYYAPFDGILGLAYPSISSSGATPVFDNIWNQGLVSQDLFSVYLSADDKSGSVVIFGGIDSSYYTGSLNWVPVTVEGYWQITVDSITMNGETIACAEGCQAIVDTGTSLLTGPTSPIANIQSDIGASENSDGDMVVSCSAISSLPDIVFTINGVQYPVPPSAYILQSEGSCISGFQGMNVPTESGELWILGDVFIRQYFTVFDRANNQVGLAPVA", "assay": "In vitro inhibitory activity against Human pepsin at 10e-5 M", "in_short": "as §3"}, "Renin [7]": {"biological_target": "T2, Renin", "assay": "In vitro inhibitory activity was tested against purified human renal renin"}, "Renin (Homo sapiens) [8]": {"biological_target": "T1, Renin (Homo sapiens)", "assay": "In vitro Inhibitory activity against Renin at 10e-9 (M)", "in_short": "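Purified human renin, procedure as reported earlier. Results given as percent inhibition at 10^-9 M.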"}, "Pepsin A (Sus scrofa)": {"biological_target": "Pepsin A (Sus scrofa) (UniProt P00791)", "sequence (P00791 60-385 limits assumed)": "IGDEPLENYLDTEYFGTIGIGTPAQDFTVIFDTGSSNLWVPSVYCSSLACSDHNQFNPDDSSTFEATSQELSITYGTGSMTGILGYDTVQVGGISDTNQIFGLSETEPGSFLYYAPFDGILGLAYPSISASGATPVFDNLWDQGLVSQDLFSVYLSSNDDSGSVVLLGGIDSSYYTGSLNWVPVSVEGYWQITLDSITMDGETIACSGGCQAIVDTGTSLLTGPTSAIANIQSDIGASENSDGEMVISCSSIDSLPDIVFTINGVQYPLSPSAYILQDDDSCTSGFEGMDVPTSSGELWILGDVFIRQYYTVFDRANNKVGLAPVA", "assay": "In vitro Inhibitory activity against porcine Pepsin at 10e-5 (M)", "in_short": "as §2"}},
  "note": "Where a SMILES comes first, the peptide text is derived from it. [ ]: non-standard residue; d: D form. The star is where a group is joined. 1Nal = N[C@@H](Cc1cccc2ccccc12)C(=O)O; Cha = N[C@@H](CC1CCCCC1)C(=O)O; Leu(ol) = CC(C)C[C@H](N)CO; Cbz = O=C(OCc1ccccc1)*; Boc = CC(C)(C)OC(=O)*",
  "data": [
    {"smiles": "C[C@H](NC(=O)[C@H](Cc1ccccc1)NC(=O)OC(C)(C)C)C(=O)N[C@H](C=O)CC1CCCCC1", "note": "(Boc-Phe-Ala-[Cha]-aldehyde)", "values": [
      {"measurement": "inhibition", "setting": "Renin (Homo sapiens) [1]", "value": 93, "unit": "%"},
      {"measurement": "IC50", "setting": "Renin [2]", "value": 450, "unit": "nM"}
    ]},
    {"smiles": "CC(C)C[C@@H](CO)NC(=O)[C@H](Cc1c[nH]cn1)NC(=O)[C@H](Cc1cccc2ccccc12)NC(=O)OCc1ccccc1", "note": "(Cbz-[1Nal]-His-[Leu(ol)])", "values": [
      {"measurement": "IC50", "setting": "Renin [3]", "value": 3600, "unit": "nM"},
      {"measurement": "inhibition", "setting": "Renin (Homo sapiens) [4]", "value": 61, "unit": "%"}
    ]},
    {"smiles": "CC(C)C[C@@H](C=O)NC(=O)[C@H](Cc1c[nH]cn1)NC(=O)[C@H](Cc1cccc2ccccc12)NC(=O)OCc1ccccc1", "note": "(Cbz-[1Nal]-His-Leu-aldehyde)", "values": [
      {"measurement": "IC50", "setting": "Renin [5]", "value": 80, "unit": "nM"}
    ]},
    {"smiles": "CC(C)C[C@H](NC(=O)OC(C)(C)C)C(=O)N[C@@H](CC(C)C)C(=O)N[C@@H](CC1CCCCC1)[C@@H](O)[C@@H](O)CC(C)C", "values": [
      {"measurement": "inhibition", "setting": "Cathepsin D (Bos taurus)", "value": 81, "unit": "%"},
      {"measurement": "inhibition", "setting": "[6]", "value": 0, "unit": "%"},
      {"measurement": "inhibition", "setting": "Pepsin A (Homo sapiens)", "value": 25, "unit": "%"},
      {"measurement": "IC50", "setting": "Renin [7]", "value": 2.5, "unit": "nM"},
      {"measurement": "inhibition", "setting": "Renin (Homo sapiens) [8]", "value": 23, "unit": "%"},
      {"measurement": "inhibition", "setting": "Pepsin A (Sus scrofa)", "value": 63, "unit": "%"}
    ]}
  ]
}
